# Assay outcomes: PubChem, Johns Hopkins Ion Channel Center
# A selection: hits, their analogues and other compounds. The true share with any hit is near 3.7%.
# KCNQ1 pot: human KCNQ1 channel potentiation or activation; B-score at 10 µM; CHO-K1 KCNQ1, thallium flux FluxOR fluorescence; stronger effect = higher value; 0.35% of 310,000 active;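 active = fluorescence ratio B-score, a plate-corrected score, at least three library SD, with initial intensity B-score within 5 SD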
#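 System: Stable KCNQ1 CHO-K1 line | Incubation: 90 min dye loading and 20 min compound exposure, both at room temperature | Measure: Ratio B score | Medium: Assay buffer for compound exposure, DMSO matched across wells | Compound dosing: Single-concentration screen | Probe or stimulus: K+/Tl+ depolarizing stimulus | Measured by: Kinetic FluxOR fluorescence, 10 s baseline plus 110 s post-stimulus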
# KCNK9 inh: human KCNK9 channel inhibition | 1.2% of 310,000 active | B-score at 10 µM | AID 488922 | Q9NPC2 | HEK293 KCNK9, FluxOR thallium flux fluorescence; stronger effect = lower value;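 active = ratio B-score over 3 SD below the library mean, with starting fluorescence within 5 SD of its mean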;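 note: negative B-score means less thallium flux so channel inhibition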
# KCNK3 inh: human KCNK3 channel inhibition, primary screen | O14649 | B-score at 10 µM | CHO-KCNK3 thallium flux, FluxOR fluorescence; stronger effect = lower value | AID 602410 | 0.84% of 340,000 active;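 active = B-score under library mean minus 4 SD, starting fluorescence ratio at most library mean plus 5 SD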;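 note: more negative B-score means stronger inhibition of thallium flux through KCNK3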
# hERG rescue: shields human hERG channel from block by proarrhythmic agents; Q12809; CHO-hERG, FluxOR thallium flux, dofetilide IC70 present; activation (rescue from dofetilide block), less the hit threshold, % at 10 µM; 0.51% of 310,000 active; AID 1511;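 active = activation above the mean of controls blocked by dofetilide plus 5 SD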;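 note: thallium influx through hERG after potassium depolarization seen as dye fluorescence rise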
# Target sequence (Q12809 whole entry, looked up): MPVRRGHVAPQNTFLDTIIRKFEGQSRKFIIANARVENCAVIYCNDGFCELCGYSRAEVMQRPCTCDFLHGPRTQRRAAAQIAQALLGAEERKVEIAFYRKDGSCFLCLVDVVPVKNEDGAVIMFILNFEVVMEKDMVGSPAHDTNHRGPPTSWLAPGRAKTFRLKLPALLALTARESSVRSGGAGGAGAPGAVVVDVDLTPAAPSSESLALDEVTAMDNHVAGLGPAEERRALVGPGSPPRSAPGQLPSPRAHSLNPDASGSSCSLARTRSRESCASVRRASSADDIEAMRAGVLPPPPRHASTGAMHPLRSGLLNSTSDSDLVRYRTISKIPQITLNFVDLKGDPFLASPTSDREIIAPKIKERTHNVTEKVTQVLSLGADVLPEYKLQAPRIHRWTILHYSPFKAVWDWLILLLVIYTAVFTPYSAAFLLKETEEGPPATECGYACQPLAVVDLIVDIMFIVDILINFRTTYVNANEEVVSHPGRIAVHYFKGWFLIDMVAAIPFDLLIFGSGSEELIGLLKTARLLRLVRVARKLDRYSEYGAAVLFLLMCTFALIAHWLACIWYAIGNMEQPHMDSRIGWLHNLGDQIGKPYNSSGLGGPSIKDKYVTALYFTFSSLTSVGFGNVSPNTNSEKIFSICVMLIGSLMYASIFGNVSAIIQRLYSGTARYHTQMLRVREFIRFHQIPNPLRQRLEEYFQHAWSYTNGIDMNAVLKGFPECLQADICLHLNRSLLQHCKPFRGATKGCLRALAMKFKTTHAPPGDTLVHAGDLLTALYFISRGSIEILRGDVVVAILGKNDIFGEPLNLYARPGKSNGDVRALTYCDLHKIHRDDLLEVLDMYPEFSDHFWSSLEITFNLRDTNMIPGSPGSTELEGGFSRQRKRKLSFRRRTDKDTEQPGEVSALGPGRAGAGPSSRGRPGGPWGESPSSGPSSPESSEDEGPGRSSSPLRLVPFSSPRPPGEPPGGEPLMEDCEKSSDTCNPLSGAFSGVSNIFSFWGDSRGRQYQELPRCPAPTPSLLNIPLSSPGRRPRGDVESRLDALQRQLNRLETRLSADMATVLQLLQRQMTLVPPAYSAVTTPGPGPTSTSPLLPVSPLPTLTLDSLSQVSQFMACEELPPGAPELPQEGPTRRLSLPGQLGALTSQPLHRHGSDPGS
# KCNQ1 block: inhibitors of human KCNQ1 potassium channel | P51787 | CHO-K1 KCNQ1, FluxOR thallium flux fluorescence; stronger effect = higher value | B-score at 10 µM | 1.3% of 310,000 active | AID 2642;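 active = compounds whose thallium flux B-score, printed positive for inhibition, exceeds three library SD while starting fluorescence stays within three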;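 note: channel opened by potassium depolarization with thallium stimulus after 20 min compound exposure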
# Kir21 inh: Kir2.1 (mouse) channel inhibition. 0.85% of 310,000 active. B-score at 10 µM. P35561. HEK293-Kir2.1, FluxOR thallium flux fluorescence; stronger effect = lower value;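 active = fluorescence ratio B-score at or below minus 3 SD of library scores, with starting-brightness B-score within 2 SD, cut at about -4.2 in these data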;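 note: channel flux triggered by added potassium and thallium sulfate stimulus; B-score of peak minus minimum fluorescence over baseline after thallium stimulus; more negative B-score means stronger Kir2.1 block with less thallium influx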
# KCNK9 block conf: human KCNK9 inhibitor confirmation; shares compounds with KCNK9 inh; HEK293 KCNK9 cells, FluxOR thallium flux fluorescence; inhibition, % at 10 µM; 43% of 4,900 active;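 active = thallium signal inhibited by more than 5 SD of the compound-free buffer control wells, on both duplicate plates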;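 note: 0% = assay buffer control wells without compound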
# Kir2-1 spec: tests whether KCNK9 modulators also affect mouse Kir2.1; shares compounds with KCNK9 inh; Kir2.1 cells, FluxOR thallium flux fluorescence; inhibition, % at 10 µM; 4% of 4,900 active;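 active = thallium signal drop more than 5 SD beyond the mean of the no-compound control wells, seen in both duplicate plates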;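 note: signal is fluorescence rise after thallium addition divided by baseline fluorescence; plate controls were assay buffer only for no effect and full block by chlorpromazine control for full effect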
# HEK293 Tl ctr: second check of KCNK9 modulator effects in non-induced HEK293 cells; shares compounds with KCNK9 inh; 40% of 4,900 active; FluxOR thallium flux; inhibition, % at 10 µM;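 active = thallium signal drop beyond 5 SD of the untreated control mean, on both duplicate plates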;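 note: plate controls were buffer only IC0 wells for no effect and SID17386958 at its maximal inhibitory level for full effect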
# The depositor's hits bear a star; i = inactive; · = no result shown.
SMILES,KCNQ1 pot,KCNK9 inh,KCNK3 inh,hERG rescue,KCNQ1 block,Kir21 inh,KCNK9 block conf,Kir2-1 spec,HEK293 Tl ctr
Cc1cccc(NC(=O)c2ccccc2OCC(=O)c2ccccc2)c1,i,i,i,-12,i,-1.1,·,·,·
Cc1cc(=O)[nH]c(NCc2ccc(Cl)cc2)n1,i,i,i,-6,i,0.05,·,·,·
CCC(C(=O)Nc1nc(C)c(C(=O)OC)s1)c1ccccc1 (stereo unspecified),i,-9.4*,i,-13,i,-1.4,30%*,i,26%*
Cc1onc(-c2ccc(Cl)cc2Cl)c1-c1csc(N/N=C/c2ccccc2Cl)n1,i,i,i,-4,i,-0.48,·,·,·
Cn1c(C(=O)N2CCN(c3cccc(C(F)(F)F)c3)CC2)cc2sccc21,i,i,i,-14,i,1.9,i,i,i
Cn1c(=O)oc2cc(S(=O)(=O)CCC(=O)N3CCN(c4ccccc4F)CC3)ccc21,i,i,i,-3,i,-2.3,·,·,·
COC(=O)CSc1nc(-c2ccccc2)cc(-c2ccco2)c1C#N,i,-8.9*,i,-2,i,0.67,31%*,i,28%*
COc1ccc(C(=O)CSc2ccc(-c3ccccc3)nn2)cc1,i,i,i,-8,i,0.68,i,i,i
N#Cc1nc(Cc2cccc3ccccc23)oc1NCC1CCCO1 (stereo unspecified),i,i,i,-12,i,-3.8,·,·,·
COc1ccc(N2CCN(Cc3cc4c(cc3O)CCC4)CC2)cc1,i,i,i,-16,i,2.6,·,·,·
CCC(=O)c1cn(/C(=C\C(=O)OC(C)(C)C)CCC(OC)OC)cc1CC,i,i,i,-9,i,-1.5,·,·,·
Cn1nnc(-c2ccc(OCc3ccccc3F)cc2)n1,i,i,i,-3,i,0.53,·,·,·
COc1cc(/C=N/N=C/c2c[nH]c(=O)c(C#N)c2Nc2ccccc2)ccc1O,i,i,·,-7,i,0.29,·,·,·
O=C(O)CSc1nc2ccccc2c(=O)[nH]1,i,i,i,-8,i,-0.34,·,·,·
CCOC(=O)c1[nH]c(CN2CCN(c3ccc(OC)cc3)CC2)c(C(=O)OCC)c1C,i,i,i,-8,i,-0.18,i,i,i
Nc1ccc2cccc(O)c2c1,·,·,i,·,·,·,·,·,·
O=C(NCCCn1ccnc1)c1cc(-c2cccc(O)c2)on1,i,i,i,-6,i,-2,·,·,·
CC(=O)c1cccc(NC(=O)CN2CCc3cc4c(cc3C2C)OCCCO4)c1 (stereo unspecified),i,i,i,-10,i,0.47,i,i,i
CC1CCc2sc(C(=O)NN=C3CCC(c4ccccc4)CC3)cc2C1 (stereo unspecified),i,i,i,-5,i,1.1,·,·,·
CCOc1ccc2cc(/C=C/C(=O)c3ccco3)c(Cl)nc2c1,i,-12*,-9.6*,-8,i,-0.03,i,i,33%*
CCCCc1c(O)nc(SCC(=O)c2ccccc2)n(-c2ccccc2OC)c1=O,i,-13*,i,-19,i,-0.63,51%*,i,25%*
S=C(NCc1ccccc1)NCc1cccc(Cl)c1,i,i,i,-15,i,-3.1,·,·,·
Cc1cc(Oc2ccc3ccccc3c2)nc(SCC(=O)c2ccccc2)n1,i,-13*,i,-10,i,-2.3,76%*,i,38%*
